Source: ChEMBL document CHEMBL1156396, “Antifungal alkyl amino alcohols from the tropical marine sponge Haliclona n. sp” (2001)
Activity calls are given as the source filed them. The rule behind the calls is not given here.

Experiments:
Escherichia coli = assay: Antibacterial activity against Escherichia coli at 0.12 mg after 24 hrs by paper disk assay; assay type: functional, organism-based
In short: (§1)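 Paper disk diffusion: 6 mm diameter disks loaded with 0.12 mg test substance, placed on plates seeded with the test organism and incubated 24 h at 28 °C; activity scored as diameter of growth-inhibition zone (mm).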

Bacillus subtilis = assay: Antibacterial activity against Bacillus subtilis at 0.12 mg after 24 hrs by paper disk assay; assay type: functional; in short: as §1
[1] = test system: Trichophyton mentagrophytes; assay: Antifungal activity against Trichophyton mentagrophytes at 0.12 mg after 24 hrs by paper disk assay; assay type: functional; settings: for zone of inhibition at 120 µg/disc: read-out: IZ; in short: as §1
Candida albicans = assay: Antifungal activity against Candida albicans at 0.12 mg after 24 hrs by paper disk assay; assay type: functional, organism-based; in short: as §1
Amorphotheca resinae = assay: Antifungal activity against Cladosporium resinae at 0.12 mg after 24 hrs by paper disk assay; assay type: functional; settings: for zone of inhibition at 120 µg/disc: read-out: IZ; in short: as §1

| Structure (SMILES) | inhibition zone (IZ) (Escherichia coli) | inhibition zone (IZ) (Bacillus subtilis) | inhibition zone (IZ) [1] | inhibition zone (IZ) (Candida albicans) | inhibition zone (IZ) (Amorphotheca resinae) | zone of inhibition at 120 µg/disc (Bacillus subtilis; read-out: IZ) | zone of inhibition at 120 µg/disc [1] | zone of inhibition at 120 µg/disc (Amorphotheca resinae) |
| --- | --- | --- | --- | --- | --- | --- | --- | --- |
| C=CCCCCCCCCC[C@@H](O)[C@H](C)NC(C)=O | inactive | inactive | inactive | inactive | inactive |  |  |  |
| CCCCCCCC/C=C\C[C@@H](O)[C@H](C)N | Active | Active | Active | Active | Active |  |  |  |
| C=CCCCCCCCCC[C@@H](OC(C)=O)[C@H](C)NC(C)=O [DIACETYL HALAMINOL A] | inactive |  | inactive | inactive | inactive | 7 mm |  |  |
| C=CCCCCCCCCC[C@@H](O)[C@H](C)N [HALAMINOL A] | Active | Active |  | Active |  |  | 10 mm | 10 mm |
| C=CCCCCCCC[C@@H](O)[C@H](C)N [HALAMINOL B] | Active | Active |  | Active |  |  | 10 mm | 10 mm |
